Key:
[1] = molecular target: T1, Protein kinase C delta type (Homo sapiens, UniProt Q05655); assay: Inhibition of [3H]-PDBu binding to C1b domain of protein kinase C delta without phosphatidylserine
In short: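 GST-tagged δC1b expressed in BL-21 (DE3) E. coli and purified on glutathione spin columns, purity checked by SDS-PAGE. Competition with [3H]PDBu run in 50 mM Tris-HCl pH 7.4, 4 mg/ml bovine IgG, 1 mM EGTA, no phosphatidylserine, 10 min at 18 °C. Bound ligand separated by PEG precipitation on ice and counted by scintillation. Nonspecific binding taken with 64 μM unlabeled PDBu. Ki derived.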

[2] = molecular target: Protein kinase C alpha type (Homo sapiens, UniProt P17252); assay: Inhibition of [3H]PDBu binding to recombinant protein kinase C alpha was determined at pH 7.4, 37 degree C for 5 min
In short: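 PKCα displacement of [3H]PDBu in 50 mM Tris-HCl, 100 μg/ml phosphatidylserine, 4 mg/ml bovine IgG and 0.1 mM CaCl2, with a range of competitor concentrations. After incubation, chilled 7 min and 35% PEG added, then 10 min on ice and spun at 4 °C. Pellet bound radioactivity counted. Nonspecific binding measured with 64 μM unlabeled PDBu. Expressed as Ki.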

[3] = molecular target: T1, Protein kinase C delta type; assay: Inhibition of [3H]PDBu binding to C1b domain of protein kinase C delta with phosphatidylserine
In short: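 δC1b domain as GST fusion, expressed in BL-21 (DE3) E. coli and spin-purified. Assay buffer 50 mM Tris-HCl pH 7.4 with 100 μg/ml phosphatidylserine, 4 mg/ml bovine IgG and 1 mM EGTA, plus [3H]PDBu and varied competitor. Incubated 10 min at 18 °C, then precipitated with PEG and pellet counted. Specific binding is total minus binding with 64 μM cold PDBu. Ki reported.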

T1 sequence (Q05655 whole entry, the tested form may be a part): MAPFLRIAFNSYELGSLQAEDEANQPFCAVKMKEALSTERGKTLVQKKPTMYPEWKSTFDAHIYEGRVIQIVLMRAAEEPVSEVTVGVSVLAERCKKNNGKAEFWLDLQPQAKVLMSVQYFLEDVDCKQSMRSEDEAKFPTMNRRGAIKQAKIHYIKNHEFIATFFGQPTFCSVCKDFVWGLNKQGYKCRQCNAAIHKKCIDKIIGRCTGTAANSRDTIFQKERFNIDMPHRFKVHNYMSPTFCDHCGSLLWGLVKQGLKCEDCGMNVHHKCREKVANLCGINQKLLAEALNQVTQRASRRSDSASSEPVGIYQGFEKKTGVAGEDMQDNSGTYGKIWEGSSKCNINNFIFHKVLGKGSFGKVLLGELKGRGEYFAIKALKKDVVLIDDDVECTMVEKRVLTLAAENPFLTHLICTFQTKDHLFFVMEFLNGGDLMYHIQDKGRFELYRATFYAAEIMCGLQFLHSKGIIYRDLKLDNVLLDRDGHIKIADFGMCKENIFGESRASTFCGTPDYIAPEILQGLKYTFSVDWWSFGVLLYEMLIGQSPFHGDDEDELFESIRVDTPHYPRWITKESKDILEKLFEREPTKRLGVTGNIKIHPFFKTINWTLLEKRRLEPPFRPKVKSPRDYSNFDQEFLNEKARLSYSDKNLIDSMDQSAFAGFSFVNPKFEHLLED

SMILES | Ki [1] [nM] | Ki [2] [nM] | Ki [3] [nM]
CC(C)CC(C/C=C1\CC(CO)(COC(=O)C(C)(C)C)OC1=O)CC(C)C (stereo unspecified) | 103 | 3.25 | –
CC(C)CC(C/C=C1\CC(CO)(COC(=O)C(C)(C)C)OC1=S)CC(C)C (stereo unspecified) | 173 | 23.7 | 3.13
CC(C)CC(C/C=C1\CC(CO)(COC(=S)C(C)(C)C)OC1=O)CC(C)C (stereo unspecified) | 606 | 113 | 20.6
CC(C)CC(C/C=C1/COC(CO)(COC(=O)C(C)(C)C)C1)CC(C)C (stereo unspecified) | 6620 | 622 | 219

Second part, the compound after the results:

Ki [1] [nM] | Ki [2] [nM] | Ki [3] [nM] | SMILES
– | 5870 | 2140 | CC(C)CC(C/C=C1/CC(CO)(COCC(C)(C)C)OC1=O)CC(C)C (stereo unspecified)
101000 | 14300 | 1890 | CC(C)CC(C/C=C1\CC(CO)(COCC(C)(C)C)OC1=O)CC(C)C (stereo unspecified)
